Measurements gathered from unrelated publications.
Compare with care: the assays were run in different laboratories.
Target: RAC-alpha serine/threonine-protein kinase (AKT1, Homo sapiens, UniProt P31749)

C[C@@H]1CN(c2cc(-c3nn(C)c4ccc(OC5(C)CC5)cc34)ncn2)C[C@H](C)O1  remaining binding (cell-free assay; competition with immobilised ligand; 1 µM): 100%
CNC(=O)c1cc(Oc2ccc(NC(=O)Nc3ccc(Cl)c(C(F)(F)F)c3)cc2)ccn1  inhibition (enzyme activity; inhibitor; 10 µM): -3%
O=S(=O)(NCCNC/C=C/c1ccc(Br)cc1)c1cccc2cnccc12  remaining signal (cell-free assay; 0.5 µM): 41.6%
FC(F)(F)Oc1cccc(-c2cnc3ccc(-c4ccncc4)nn23)c1  activity vs control (enzyme activity; inhibitor; radiometric; 1 µM): 90%
CC(C)(C)C(=O)c1sc(NC2CCCCC2)nc1N  remaining activity (enzyme activity; inhibitor; 10 µM): 90%
CCS(=O)(=O)c1cc2cc(C[C@@](O)(CC(C)(C)c3ccc(F)cc3C(N)=O)C(F)(F)F)[nH]c2cn1  remaining binding (cell-free assay; competition with immobilised ligand; 1 µM): 86%
CSc1nc(C)c(-c2ccnc(Nc3ccc(N4CCOCC4)cc3)c2)[nH]1  inhibition (enzyme activity; inhibitor; 10 µM): -2.9%
Cc1cnc(NC2CCOCC2)nc1-n1cnc(C(=O)NC(CN)c2cc(F)cc(Cl)c2)c1 (stereo not drawn)  remaining activity (enzyme activity; inhibitor; radiometric; 1 µM): 89%
O=C(CSc1nc2nccnc2c(=O)n1CCc1ccccc1)Nc1nccs1  inhibition (enzyme activity; inhibitor; 10 µM): 4%
COc1ccc2c(c1)O[C@@H](c1ccc(OC)c(OC)c1)C[C@H]2NC(=O)C1(c2ccc3c(c2)OC(F)(F)O3)CC1  remaining binding (cell-free assay; competition with immobilised ligand; 1 µM): 100%
Cc1ccc(C(=O)NCc2ccsc2)cc1C#Cc1cn(C(C)C)c2ncnc(N)c12  activity vs control (enzyme activity; inhibitor; 1 µM): 94%
Oc1cccc(-c2nc(N3CCOCC3)c3oc4ncccc4c3n2)c1  remaining activity (enzyme activity; inhibitor; 10 µM): 78%
COc1cc2ncnc(Nc3ccc(Oc4ccccc4)cc3C)c2cc1OC  inhibition (enzyme activity; inhibitor; 1 µM): 0%
Oc1cccc(-c2nc(N3CCOCC3)c3oc4ncccc4c3n2)c1  remaining signal (cell-free assay; 0.5 µM): 95.3%
Cn1cncc1C1=CN(c2ncnc3[nH]cnc23)CCS1  inhibition (enzyme activity; inhibitor; radiometric; 50 nM): 25.1%
Cc1nc(C2CCN(C(=O)c3ccc(OC(F)(F)F)cc3N)CC2)c2ncc(N3CCN(C)CC3)cc2n1  remaining binding (cell-free assay; competition with immobilised ligand; 1 µM): 100%
Cc1ccc(C(=O)Nc2ccc(CN3CCN(C)CC3)c(C(F)(F)F)c2)cc1C#Cc1cnc2cccnn12  remaining activity (enzyme activity; inhibitor; 23.5 nM): 65%
O=C(Nc1cnn(-c2csc(C(=O)NC3COC3)c2)c1)Nc1c(F)cccc1Cl  remaining activity (enzyme activity; inhibitor; 5 µM): 105%
Cc1ccc(Nc2nccc(N(C)c3ccc4c(C)n(C)nc4c3)n2)cc1S(N)(=O)=O  inhibition (enzyme activity; inhibitor; 0.3 µM): -7%
Nc1nc(Nc2ccccc2)sc1C(=O)c1c(F)cccc1F  remaining activity (enzyme activity; inhibitor; 10 µM): 84%
COc1cc(Nc2cnc(C#N)c(O[C@H](C)CN(C)C)n2)ncc1-c1cnn(C)c1  remaining activity (enzyme activity; inhibitor; radiometric; 10 µM): 87%
Cn1cnc(Br)c1C1=CN(c2ncnc3[nH]cnc23)CCS1  inhibition (enzyme activity; inhibitor; radiometric; 2 µM): 84.3%
N#CCCc1ccc2c(c1)-c1[nH]c3ccc([N+](=O)[O-])cc3c1CC(=O)N2  remaining signal (cell-free assay; 0.5 µM): 111%
Nc1ncnc2occ(-c3ccc(NC(=O)Nc4cc(C(F)(F)F)ccc4F)cc3)c12  remaining signal (cell-free assay; inhibitor; 20 µM): 100%
Cn1c(=O)n(-c2ccc(C(C)(C)C#N)cc2)c2c3cc(-c4cnc5ccccc5c4)ccc3ncc21  remaining activity (enzyme activity; inhibitor; 10 µM): 126%
COc1cc(Cl)c(C(=O)N[C@@H](CN[C@H]2CC[C@@H](N)CC2)Cc2ccc(C#N)cc2)cc1-c1ccc(CN[C@H](C)c2ccc(C)cc2)o1  remaining activity (enzyme activity; inhibitor; 1 µM): 85%
Cc1sc(C(=O)NC2COC2)cc1-n1cc(NC(=O)Nc2c(F)cccc2Cl)cn1  remaining activity (enzyme activity; inhibitor; 10 µM): 105%
CN(C)C1CCN(CC#Cc2nn(C3CCCC3)c3nc(NCc4ccccc4)ncc23)C1 (stereo not drawn)  inhibition (enzyme activity; inhibitor; FRET; 10 µM): 7%
CNCc1ccccc1-c1csc([C@@H](C)Nc2nc(C)nc3cc(OC)c(OC)cc23)c1  remaining binding (cell-free assay; competition with immobilised ligand; 1 µM): 100%
Nc1nc(Nc2ccc(S(N)(=O)=O)cc2)nn1C(=O)c1c(F)cccc1F  remaining signal (cell-free assay; 0.5 µM): 120%
Cc1c(NC(=O)c2cc(C(N)=O)nc3cc(F)ccc23)c(C(F)(F)F)nn1Cc1ccc(C#N)cc1  remaining binding (cell-free assay; competition with immobilised ligand; 1 µM): 91%
Oc1ccc(-c2nc(-c3ccncc3)c(-c3ccc(F)cc3)[nH]2)cc1  remaining signal (cell-free assay; 0.5 µM): 101%
Cc1c[nH]c2nccc(Oc3c(F)cc(Nc4cc(Cl)nc(N)n4)cc3F)c12  remaining binding (cell-free assay; competition with immobilised ligand; 0.1 µM): 100%
CC(C)c1ccc(NC(=O)c2cccs2)c(-c2nc3ccccc3[nH]c2=O)c1  activity vs control (enzyme activity; inhibitor; 1 µM): 120%
CCc1ccccc1C(=O)Nc1n[nH]c2c(C)c(F)c(C3C(C#N)=C(C)N(C)C(C)=C3C#N)cc12  remaining binding (cell-free assay; competition with immobilised ligand; 1 µM): 75%
CCCOc1ccc(OC)c(F)c1C(=O)c1ccc(C(=O)N[C@@H]2CNC[C@H]2NC(=O)c2ccc3[nH]ncc3c2)cc1  remaining activity (enzyme activity; inhibitor; 10 µM): 20%
